Assay outcomes as filed in PubChem BioAssay.
MBD2 inh = inhibitors of MBD2 binding to methylated DNA, primary screen, biochemical, TR-FRET, DNA-binding domain, human; inhibition, % at 4.4 µM; MBD2 binding to methylated oligonucleotide; 370,000 tested, 0.31% active; in the data active = inhibition above about 13%
UHRF1 binding = UHRF1 methylated DNA binding inhibitors, primary screen, counter-screen for MBD2 inhibitor project, biochemical, TR-FRET, human UHRF1, single concentration | E3 ubiquitin-protein ligase UHRF1 (Homo sapiens), Q96T88 | UHRF1 binding to methylated oligo | inhibition, % at 4.4 µM | 370,000 tested, 0.75% active; in the data active = inhibition above about 21%;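 also: UHRF1 SRA domain binding a hemimethylated CpG hairpin DNA probe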
TDP2 inh = human TDP2 enzyme inhibitors, primary screen, biochemical, epi absorbance, recombinant enzyme. 370,000 tested, 0.34% active. inhibition, % at 12.8 µM. AID 720702, 2013. T5PNP hydrolysis, p-nitrophenol absorbance 415 nm. Tyrosyl-DNA phosphodiesterase 2 (Homo sapiens), O95551;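 active = inhibition above the mean of all tested compounds plus 3 SD, set per campaign, cut at about 25% in these data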
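System: recombinant human TDP2 / Amount: 120 nM TDP2 per well / Also added: 5 mM T5PNP chromogenic substrate / Doses: 12.8 µM single point, 1% DMSO / Incubation: 2 h at 37 °C / Detection: p-Nitrophenol epi absorbance / Evaluation: % inhibition relative to enzyme-containing and enzyme-free wells / Repeats: singlicate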
LEDGF integ inh = blockers of LEDGF/p75-dependent integrase strand transfer – biochemical, TR-FRET, high throughput, primary screen. 370,000 tested, 0.64% active. TR-FRET IN-LEDGF/p75 DNA integration, Eu/Cy5. inhibition, % at 3.7 µM. HIV-1 integrase (with human LEDGF/p75);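 active = inhibition above the screen-wide mean plus 3 SD, cut at about 13% in these data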;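 also: signal is the Cy5 over europium emission ratio at 671 and 618 nm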
IN multimer act = HIV-1 IN multimer formation enhancers, counter-screen for LEDGF/p75 integration inhibitor project, biochemical, TR-FRET; TR-FRET HIV-1 integrase multimerization; shares compounds with LEDGF integ inh; 2,000 tested, 17% active; activation, % at 7.7 µM; AID 1053131, 2014; in the data active = activation above about 8.9%
TRFRET interf = TR-FRET optical interference artefacts, confirmation, artefact control for LEDGF/p75-dependent integration inhibitor project, biochemical, HIV-1 IN multimerization. shares compounds with LEDGF integ inh. TR-FRET optical interference counterscreen. inhibition, % at 7.7 µM. 2,000 tested, under 10 active;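 active = inhibition above the mean over all tested compounds plus 3 SD, which no compound reached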
LEDGF integ conf = inhibitors of HIV-1 IN-LEDGF/p75 DNA integration, confirmation, biochemical, TR-FRET. shares compounds with LEDGF integ inh. TR-FRET LEDGF/p75-dependent HIV-1 integration. 2,000 tested, 36% active. inhibition, % at 3.7 µM. AID 1053136, 2014; in the data active = inhibition above about 14%
Of the large screens only hits and unclear results are named; the others gave an inactive call (follow-up assays come after a bar, where shown). Hits are enriched below; roughly 1.6% of the tested compounds scored in any of these assays.

Cc1ccc(Cl)cc1N1CCN(S(=O)(=O)c2ccc3c(c2)OCCO3)CC1	none
O=C(CCl)N1N=C(c2ccco2)CC1c1ccco1 (stereo not given)	UHRF1 binding 33.3, LEDGF integ inh 49.2 | IN multimer act inactive | TRFRET interf inactive | LEDGF integ conf inactive
CC(=O)NC(C)(c1ccccc1)c1nc(-c2cccc(C#N)c2)cs1 (stereo not given)	LEDGF integ inh 14.2 | IN multimer act inactive | TRFRET interf inactive | LEDGF integ conf inactive
O=c1[nH]c2cc3c(cc2cc1CN(Cc1cccnc1)Cc1nnnn1Cc1ccco1)OCCO3	UHRF1 binding 34, LEDGF integ inh 39 | IN multimer act 14 | TRFRET interf inactive | LEDGF integ conf 28
CC(=O)N1CCN(c2ccc(NCc3cccs3)cc2)CC1	LEDGF integ inh 21.6 | IN multimer act inactive | TRFRET interf inactive | LEDGF integ conf inactive
O=C(Cn1nnc(-c2ccccc2)n1)Nc1cccc(S(=O)(=O)N2CCCC2)c1	none
COc1ccccc1NS(=O)(=O)c1cccc(C(=O)N/N=C/c2c(CO)cnc(C)c2O)c1	none
O=C(Cc1ccc(F)cc1)NC1CCCCCC1	none
O=C(NC1C(=O)NNC1c1ccccc1)c1ccccc1 (stereo not given)	none
CC(OC(=O)CCCOc1ccccc1)C(=O)NC(N)=O (stereo not given)	none
Nc1cc(Cl)ccc1Oc1ccc(Cl)cc1	none
COc1cccc(-c2noc(C3CCCN(C(=O)c4ccc(F)cc4F)C3)n2)c1 (stereo not given)	none
Cc1cccc(-n2nnc(C(=O)NCc3ccco3)c2N)c1	none
COc1ccc(Cl)cc1C(=O)NNC(=O)c1n[nH]c2ccccc12	none
CC(=O)N1CCN(c2ccc(NCc3ccc(-c4ccc(Br)cc4)o3)cc2)CC1	LEDGF integ inh 19.5 | IN multimer act inactive | TRFRET interf inactive | LEDGF integ conf inactive
CC(C)(C)C(=O)N1CCC(O)(CS(=O)(=O)Cc2ccc(Cl)cc2)CC1	none
Cc1nc2c(O)c3c(c(O)c2nc1C)C1C=CC3CC1	LEDGF integ inh 21.3 | IN multimer act inactive | TRFRET interf inactive | LEDGF integ conf inactive
CCCc1nc2ccc(C)cn2c1Cc1ccc(C)cc1	UHRF1 binding 21, LEDGF integ inh 14 | IN multimer act inactive | TRFRET interf inactive | LEDGF integ conf inactive
Cc1ccc(S(=O)(=O)N(CC(=O)Nc2ccc(C(N)=O)cc2)C(=O)N2CCN(C)CC2)cc1	none
CCOC(=O)C1=C(O)/C(=C/c2ccc(CNC(=O)C(=O)Nc3ccc(C)cc3)o2)N=C1C	LEDGF integ inh 35.1 | IN multimer act inactive | TRFRET interf inactive | LEDGF integ conf inactive
O=C(CSc1nnc(-c2ccco2)o1)c1ccccc1	none
Nc1cc(Cl)ccc1Oc1ccccc1	LEDGF integ inh 36 | IN multimer act inactive | TRFRET interf inactive | LEDGF integ conf inactive
Cc1c(NC(=O)c2cccc(NC(=O)Cc3c(F)cccc3Cl)c2)c(=O)n(-c2ccccc2)n1C	none
Cc1c(NC(=O)c2cccc(NC(=O)Cc3ccc(F)cc3)c2)c(=O)n(-c2ccccc2)n1C	LEDGF integ inh 18.9 | IN multimer act inactive | TRFRET interf inactive | LEDGF integ conf inactive
Cc1ccc(-c2nc3ccccc3s2)cc1NC(=O)c1ccc2c(c1)OCO2	none
